Experimental findings from PMC4132832 (Biochemical pharmacology, 2013) are described below.

The structures appear in SMILES notation. Structures can show the parent of a compound that is named as a salt.

The target in this assay is Kir6.1/SUR2B channel (Rattus norvegicus, UniProt Q63664). Kind of assay: whole-cell voltage clamp, HEK293. In kind it is cell-based. A digest of the protocol: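 Rat Kir6.1 and SUR2B co-expressed in HEK293 with GFP marker, whole-cell patched at room temperature, holding 0 mV, 600-ms steps to -80 mV, symmetric 145 mM K+. Bath: K-gluconate/KCl, EGTA, glucose, HEPES pH 7.4. Pipette adds 1 mM K2ATP, 0.5 mM NaADP and 1 mM MgCl2. Plateau current normalized to the pinacidil/glibenclamide window. IC50 from Hill fit.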
Chain of Kir6.1/SUR2B channel (Q63664 whole entry): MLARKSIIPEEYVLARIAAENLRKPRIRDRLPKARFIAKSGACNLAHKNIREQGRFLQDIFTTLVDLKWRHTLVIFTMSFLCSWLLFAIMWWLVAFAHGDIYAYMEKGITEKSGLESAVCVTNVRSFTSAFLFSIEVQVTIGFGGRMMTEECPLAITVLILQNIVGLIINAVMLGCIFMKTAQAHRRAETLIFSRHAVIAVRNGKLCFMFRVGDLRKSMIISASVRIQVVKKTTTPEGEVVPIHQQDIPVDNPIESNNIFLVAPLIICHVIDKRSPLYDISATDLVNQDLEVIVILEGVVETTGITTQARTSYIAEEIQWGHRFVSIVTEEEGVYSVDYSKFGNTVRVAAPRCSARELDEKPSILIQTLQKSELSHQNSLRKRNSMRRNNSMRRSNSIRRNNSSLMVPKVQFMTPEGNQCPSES
Chain of Kir6.1/SUR2B channel (P70170 whole entry partner): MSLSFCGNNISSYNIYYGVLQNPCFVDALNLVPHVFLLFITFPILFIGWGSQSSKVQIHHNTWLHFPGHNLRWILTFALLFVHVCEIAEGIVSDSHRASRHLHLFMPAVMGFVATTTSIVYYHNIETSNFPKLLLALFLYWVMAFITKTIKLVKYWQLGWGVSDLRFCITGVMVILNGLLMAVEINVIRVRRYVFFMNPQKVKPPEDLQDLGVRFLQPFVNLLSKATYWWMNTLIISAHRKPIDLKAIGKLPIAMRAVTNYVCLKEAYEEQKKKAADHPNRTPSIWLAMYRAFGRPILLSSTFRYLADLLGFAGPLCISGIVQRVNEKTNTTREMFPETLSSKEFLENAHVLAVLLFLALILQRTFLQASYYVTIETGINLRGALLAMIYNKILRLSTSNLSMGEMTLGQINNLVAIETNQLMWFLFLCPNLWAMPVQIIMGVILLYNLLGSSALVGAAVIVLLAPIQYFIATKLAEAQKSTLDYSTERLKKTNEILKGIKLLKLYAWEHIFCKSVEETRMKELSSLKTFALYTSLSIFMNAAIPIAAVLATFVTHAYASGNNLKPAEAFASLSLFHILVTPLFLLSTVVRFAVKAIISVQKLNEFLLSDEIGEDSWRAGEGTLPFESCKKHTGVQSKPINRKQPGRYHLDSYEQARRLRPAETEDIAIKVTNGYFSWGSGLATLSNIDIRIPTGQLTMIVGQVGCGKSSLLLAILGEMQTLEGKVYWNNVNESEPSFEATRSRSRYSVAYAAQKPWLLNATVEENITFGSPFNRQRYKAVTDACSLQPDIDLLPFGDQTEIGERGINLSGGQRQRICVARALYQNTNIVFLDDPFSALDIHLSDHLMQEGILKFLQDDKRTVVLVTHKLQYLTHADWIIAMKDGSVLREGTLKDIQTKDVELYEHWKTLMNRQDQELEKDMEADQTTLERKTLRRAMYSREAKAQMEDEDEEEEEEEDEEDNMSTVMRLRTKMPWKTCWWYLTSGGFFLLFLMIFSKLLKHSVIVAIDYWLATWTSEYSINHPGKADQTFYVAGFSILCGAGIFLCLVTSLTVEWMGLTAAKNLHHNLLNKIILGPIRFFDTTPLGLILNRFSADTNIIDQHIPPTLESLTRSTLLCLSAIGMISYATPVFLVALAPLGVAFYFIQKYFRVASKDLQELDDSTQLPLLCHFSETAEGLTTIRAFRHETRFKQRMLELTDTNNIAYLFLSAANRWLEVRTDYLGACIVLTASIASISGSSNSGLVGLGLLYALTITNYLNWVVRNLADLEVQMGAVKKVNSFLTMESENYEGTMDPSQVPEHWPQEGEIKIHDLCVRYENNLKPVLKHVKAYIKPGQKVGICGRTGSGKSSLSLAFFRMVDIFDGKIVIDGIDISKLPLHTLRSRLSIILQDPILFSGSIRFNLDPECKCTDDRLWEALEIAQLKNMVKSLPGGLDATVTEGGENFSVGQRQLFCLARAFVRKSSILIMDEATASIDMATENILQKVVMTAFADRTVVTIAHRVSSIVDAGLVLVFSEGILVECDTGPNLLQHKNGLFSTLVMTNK
Take `CCOc1ccc(C=C2SC(=O)N(CCN)C2=O)cc1` [A6355, 3-(2-aminoethyl)-5-[(4-ethoxyphenyl)methylidene]-1,3-thiazolidine-2,4-dione hydrochloride]: half-maximal inhibition (IC50) was put at 8 µM.
For `O=C1NC(=O)/C(=C/c2ccc3nccnc3c2)S1` [AS605240, (5Z)-5-(quinoxalin-6-ylmethylidene)-1,3-thiazolidine-2,4-dione] the value was 60 µM; for `O=C1NC(=O)/C(=C/c2ccc(-c3ccc(F)cc3O)o2)S1` [AS-252424, (5Z)-5-[[5-(4-fluoro-2-hydroxyphenyl)furan-2-yl]methylidene]-1,3-thiazolidine-2,4-dione], 4 µM.
As to `O=C1NC(=O)C(Cc2ccc(O)cc2)S1` (stereo not drawn) [CDS005865, 5-(4-hydroxybenzyl)-2,4-thiazolidinedione], the IC50 (as a rule, the concentration needed to halve the response being measured) is > 100 µM.
With `CCc1ccc(C(=O)COc2ccc(CC3SC(=O)NC3=O)cc2)nc1` (stereo not drawn) [Cay10415, 5-[[4-[2-(5-ethylpyridin-2-yl)-2-oxoethoxy]phenyl]methyl]-1,3-thiazolidine-2,4-dione], half-maximal inhibition (IC50) required 15 µM.
For `CC1(COc2ccc(CC3SC(=O)NC3=O)cc2)CCCCC1` (stereo not drawn) [Ciglitazone, 5-[[4-[(1-methylcyclohexyl)methoxy]phenyl]methyl]-1,3-thiazolidine-2,4-dione] the value was 120 µM; for `Cc1oc(-c2ccccc2)nc1CCC(=O)c1ccc(CC2SC(=O)NC2=O)cc1` (stereo not drawn) [Darglitazone, 5-[[4-[3-(5-methyl-2-phenyl-1,3-oxazol-4-yl)propanoyl]phenyl]methyl]-1,3-thiazolidine-2,4-dione], 25 µM; for `O=C1NC(=O)C(Cc2ccc3c(c2)CC[C@H](Cc2ccccc2)O3)S1` (stereo partly drawn) [Englitazone, 5-[(2-benzyl-3,4-dihydro-2H-chromen-6-yl)methyl]-1,3-thiazolidine-2,4-dione], 7 µM.
In turn, `CC(C)OC(=O)C(C)(C)Oc1ccc(C(=O)c2ccc(Cl)cc2)cc1` [Fenofibrate, propan-2-yl 2-[4-(4-chlorobenzoyl)phenoxy]-2-methylpropanoate] registered an IC50 of 80 µM. This IC50 is about 11-fold higher than that of the compound before.
For `Cc1cc(SCc2sc(-c3ccc(C(F)(F)F)c(F)c3)nc2C)ccc1OCC(=O)O` [GW0742, 2-[4-[[2-[3-fluoro-4-(trifluoromethyl)phenyl]-4-methyl-1,3-thiazol-5-yl]methylsulfanyl]-2-methylphenoxy]acetic acid], the IC50 was determined as 80 µM.
`Cc1cc(SCc2sc(-c3ccc(C(F)(F)F)cc3)nc2C)ccc1OCC(=O)O` [GW501516, 2-[2-methyl-4-[[4-methyl-2-[4-(trifluoromethyl)phenyl]-1,3-thiazol-5-yl]methylsulfanyl]phenoxy]acetic acid]: half-maximal inhibition (IC50) was put at 120 µM. Compared with the last compound, the IC50 is about 1.5-fold higher.
Compound `Cc1ccc(C)c(OCCCC(C)(C)C(=O)O)c1` [Gemfibrozil, 5-(2,5-dimethylphenoxy)-2,2-dimethylpentanoic acid] returned an IC50 of 290 µM.
`CCc1ccc(CCOc2ccc(CC3SC(=O)NC3=O)cc2)nc1` (stereo not drawn) [Pioglitazone, 5-[[4-[2-(5-ethylpyridin-2-yl)ethoxy]phenyl]methyl]-1,3-thiazolidine-2,4-dione] displayed a half-inhibitory concentration (IC50) of 95 µM.
Regarding `CN(CCOc1ccc(CC2SC(=O)NC2=O)cc1)c1ccccn1` (stereo not drawn) [Rosiglitazone, 5-[[4-[2-[methyl(pyridin-2-yl)amino]ethoxy]phenyl]methyl]-1,3-thiazolidine-2,4-dione], inhibition was half-maximal at 12 µM (IC50).
In turn, `Cc1c(C)c2c(c(C)c1O)CCC(C)(COc1ccc(CC3SC(=O)NC3=O)cc1)O2` (stereo not drawn) [Troglitazone, 5-[[4-[(6-hydroxy-2,5,7,8-tetramethyl-3,4-dihydrochromen-2-yl)methoxy]phenyl]methyl]-1,3-thiazolidine-2,4-dione] showed an IC50 of 100 µM. Compared with the last compound, the IC50 is about 8.3-fold higher.
